zfTRPN1 agonist – activates the zebrafish TRPN1 channel; activation, % at 3 µM; AID 1424; actives 0.18% (n = 220,000); HEK293 zebrafish TRPN1-YFP, Fluo-8 calcium fluorescence; 100% = response to 87 µM carbachol;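 active means activation above its plate's cutoff, the mean activation of test wells on that plate plus 3 SD, cut at about 19% in these data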
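Material – zebrafish TRPN1-YFP in HEK293 cells · Doses – 3 µM single point · Schedule – dye 1 h 37 °C plus 30 min RT · Signal – Fluo-8 calcium fluorescence, excitation 470-495 nm, emission 515-575 nm · Read-out – % activation versus carbachol response · Control set – carbachol high, DMSO low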
TRPML3 agonist – agonists of human TRPML3 channel. activation, % at 3 µM. AID 1448. Q8TDD5. HEK293 TRPML3-YFP, Fluo-8 calcium fluorescence; 100% = the carbachol control signal. actives 0.29% (n = 220,000);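 active means activation above its plate's cutoff, the mean activation of the plate's test wells plus 3 SD, cut at about 12% in these data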
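system = HEK293 cells stably carrying human TRPML3-YFP | doses = one concentration, 3 µM nominal, 0.3% DMSO | timing = dye loading 1 h 37 °C then 30 min ambient, 125 s read | detection = Fluo-8 calcium dye fluorescence, ex 470-495, em 515-575 nm | benchmarks = high control carbachol 87 µM, low control DMSO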
LANA-H2A inh – blocks KSHV LANA binding to histone H2A/H2B. actives 0.6% (n = 320,000). Q9QR71. inhibition, % (concentration not given with the values). cell-free LANA-H2A/H2B peptide, fluorescence polarization; in the data active means inhibition mostly above about 10%, no sharp cut-off; inactive means mostly below about 6.7%
GPR7 antagonist – antagonists of human GPR7 (neuropeptides B/W receptor 1); inhibition, % at 4.4 µM; GPR7-expressing cells, fluorescence antagonist assay; P48145; actives 1.1% (n = 290,000); in the data active means inhibition above about 16%, passing the limit was not always enough;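 further: cells stimulated with the agonist NPW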
Target sequence (P48145 whole entry, looked up): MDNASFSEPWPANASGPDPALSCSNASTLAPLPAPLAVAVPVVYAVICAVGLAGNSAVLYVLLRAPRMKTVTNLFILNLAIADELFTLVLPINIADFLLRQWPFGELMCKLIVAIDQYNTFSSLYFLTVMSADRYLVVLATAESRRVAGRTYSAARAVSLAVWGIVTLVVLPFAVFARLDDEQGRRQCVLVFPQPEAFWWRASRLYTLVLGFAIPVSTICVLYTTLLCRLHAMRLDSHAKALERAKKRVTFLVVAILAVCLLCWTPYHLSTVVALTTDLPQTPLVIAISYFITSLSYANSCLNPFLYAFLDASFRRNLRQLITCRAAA
TAAR1 agonist – agonists of human TAAR1. activation, % at 3 µM. CHO RD-HGA16 TAAR1, Fluo-8 calcium fluorescence; vehicle wells 0%, saturating PEA agonist 100%. actives 0.99% (n = 360,000);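 active means activation above the mean activation of all test compounds in the run plus 3 SD, cut at about 38% in these data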
Target sequence (Q96RJ0 whole entry, looked up): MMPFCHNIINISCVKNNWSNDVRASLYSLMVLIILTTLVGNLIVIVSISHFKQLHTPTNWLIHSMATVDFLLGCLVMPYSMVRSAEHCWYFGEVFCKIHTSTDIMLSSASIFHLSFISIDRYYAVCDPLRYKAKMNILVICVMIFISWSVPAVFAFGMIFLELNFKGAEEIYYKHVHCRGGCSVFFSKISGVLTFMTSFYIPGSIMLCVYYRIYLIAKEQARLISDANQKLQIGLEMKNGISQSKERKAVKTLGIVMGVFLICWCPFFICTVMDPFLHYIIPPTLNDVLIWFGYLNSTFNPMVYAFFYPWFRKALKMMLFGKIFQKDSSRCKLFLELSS
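Test system: RD-HGA16 (CHO) cells co-expressing Gα16 and hTAAR1; dosing: one-point dosing at 3 µM (nominal); timing: 17-24 h seeding, 75 min 37 °C dye, 30 min RT; signal: kinetic Fluo-8 calcium fluorescence; read-out basis: % activation relative to PEA EC100 response; controls: DMSO and PEA EC100; replicates: n 1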
TAAR1 antag – human TAAR1 antagonism. Q96RJ0. CHO RD-HGA16 TAAR1, Fluo-8 calcium fluorescence, antagonist. inhibition, % at 3 µM. actives 1.5% (n = 360,000). AID 624466;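 active means inhibition above a per-plate cutoff, the mean inhibition of test compounds on that plate plus 3 SD, cut at about 49% in these data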
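System: CHO RD-HGA16 cells bearing hTAAR1. Reagent: EC80 β-phenethylamine stimulus. Schedule: seeding 17-24 h prior, 75-min 37 °C, 30-min RT dye loading. Signal: Fluo-8 intracellular calcium dye fluorescence, real-time kinetic reads. Read-out: % inhibition from peak post-agonist over basal fluorescence ratio. Benchmarks: vehicle wells and EC80 agonist wells. Replicates: n of 1.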
TAAR1 ag conf – human TAAR1 agonism, confirmed; CHO RD-HGA16 TAAR1, Fluo-8 calcium fluorescence; scaled: DMSO 0%, maximal phenethylamine 100%; activation, % at 3 µM; shares compounds with TAAR1 agonist; actives 82% (n = 2,400);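 active means activation above a cutoff set at the run's mean compound activation plus 3 SD, cut at about 39% in these data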
Ga16 nonsel ag – nonselective agonism, TAAR1 counter-screen | shares compounds with TAAR1 agonist | CHO-Ga16 parental, Fluo-8 calcium fluorescence; normalized to maximal ATP response, DMSO zero | activation, % at 3 µM | actives 50% (n = 2,400) | AID 651787;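 active means activation above the run cutoff, the mean activation over all tested wells plus 3 SD, cut at about 12% in these data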
TAAR1 desens – human TAAR1 agonist that also desensitizes the receptor; shares compounds with TAAR1 agonist; CHO RD-HGA16 hTAAR1, Fluo-8 calcium, beta-PEA response inhibition; inhibition, % at 3 µM; actives 46% (n = 2,400); AID 651951;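 active means inhibition above the run cutoff, the mean inhibition of all test compounds plus 3 SD, cut at about 49% in these data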;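 further: beta-PEA stimulus applied at its EC80; loss of beta-PEA calcium signal after compound pretreatment read as receptor desensitization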
Ga16 antag count – nonselective Ga16 antagonism, counter-screen. CHO-Ga16 ATP-induced calcium, Fluo-8 fluorescence. inhibition, % at 3 µM. shares compounds with TAAR1 agonist. actives 39% (n = 2,400);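 active means inhibition above the plate's mean compound inhibition plus 3 SD, computed per plate, cut at about 22% in these data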
Large screens that a line does not name were inactive (follow-up assays come after a bar, where shown). Shown are actives, neighbours in structure and some others; about 3.4% of the full set was active somewhere.

CCCC[C@@H]1CNC(=O)C(=O)N1CCCCC1CCCCC1	none (no result: zfTRPN1 agonist, TRPML3 agonist, LANA-H2A inh, GPR7 antagonist)
CCCOc1ccc(F)cc1-c1cc(C(=O)Nc2ccc(OC)cc2C)[nH]n1	none (no result: zfTRPN1 agonist, TRPML3 agonist, LANA-H2A inh, GPR7 antagonist)
CCOc1ccc(NS(=O)(=O)c2ccc(C(=O)NCc3ccccn3)cc2)cc1	TAAR1 agonist 71 (no result: zfTRPN1 agonist, TRPML3 agonist, GPR7 antagonist) | TAAR1 ag conf 120 | Ga16 nonsel ag 59 | TAAR1 desens 67 | Ga16 antag count 30
CCCCOc1ccc(CSC(=N)N)cc1Cl	TAAR1 agonist 100 | TAAR1 ag conf 109 | Ga16 nonsel ag 55 | TAAR1 desens 61 | Ga16 antag count 27
CCCCCOc1ccc(Br)cc1CSC(=N)N	GPR7 antagonist 72, TAAR1 agonist 93, TAAR1 antag 93 (no result: LANA-H2A inh) | TAAR1 ag conf 106 | Ga16 nonsel ag 60 | TAAR1 desens 102 | Ga16 antag count 71
CN(N=Cc1ccccc1O)C(=O)c1ccccc1N	none (no result: zfTRPN1 agonist, TRPML3 agonist, LANA-H2A inh, GPR7 antagonist)
COc1ccc(N2C(=NC(=O)C(C)Oc3ccccc3)SC3CS(=O)(=O)CC32)cc1 (centres undefined)	none (no result: zfTRPN1 agonist, TRPML3 agonist)
COC(=O)c1cc2c(c3c4ccccc4n(S(=O)(=O)c4ccc(C)cc4)c13)C(=O)N(CC(C)C)C2	none (no result: zfTRPN1 agonist, TRPML3 agonist, LANA-H2A inh, GPR7 antagonist)
Cc1ccc(NC(=O)CN2C(=O)S/C(=C/c3ccc(O)c([N+](=O)[O-])c3)C2=O)cc1C	TAAR1 agonist 91, TAAR1 antag 80 (no result: LANA-H2A inh) | TAAR1 ag conf inactive | Ga16 nonsel ag inactive | TAAR1 desens inactive | Ga16 antag count inactive
CCOc1ccc(CN(C)C(=O)c2cccc(S(=O)(=O)N3CCCC3)c2)cc1OC	none (no result: zfTRPN1 agonist, TRPML3 agonist, GPR7 antagonist)
CCCCc1c(-c2ccc(OC)c(OC)c2)ncn1CCc1ccccc1OC	TAAR1 agonist 59, TAAR1 antag 58 (no result: zfTRPN1 agonist, TRPML3 agonist, LANA-H2A inh, GPR7 antagonist) | TAAR1 ag conf 64 | Ga16 nonsel ag inactive | TAAR1 desens 68 | Ga16 antag count 42
CN(C)S(=O)(=O)c1cccc(NC(=S)NNC(=O)c2cc3ccccc3cc2O)c1	none (no result: zfTRPN1 agonist, TRPML3 agonist, GPR7 antagonist)
O=C(CCSc1nnc(-c2ccncc2)o1)Nc1ccc(Cl)cc1	TAAR1 agonist 40 | TAAR1 ag conf 40 | Ga16 nonsel ag inactive | TAAR1 desens inactive | Ga16 antag count inactive
Cc1ccc(NS(=O)(=O)c2ccc(C(=O)NCC(c3ccco3)N3CCCCC3)cc2)cc1 (centres undefined)	TAAR1 agonist 91, TAAR1 antag 63 (no result: zfTRPN1 agonist, TRPML3 agonist, GPR7 antagonist) | TAAR1 ag conf 73 | Ga16 nonsel ag 33 | TAAR1 desens inactive | Ga16 antag count 28
CCOc1ncccc1C(=O)Nc1ccc2c(C)cc(=O)oc2c1	none
Cc1ccc(Cl)c(NC(=O)COC(=O)CNS(=O)(=O)/C=C/c2ccccc2)c1Cl	TAAR1 agonist 73 (no result: LANA-H2A inh) | TAAR1 ag conf inactive | Ga16 nonsel ag inactive | TAAR1 desens inactive | Ga16 antag count inactive
CCc1c(-c2ccccc2Br)ncn1CCc1ccccc1OC	TAAR1 agonist 44, TAAR1 antag 53 (no result: zfTRPN1 agonist, TRPML3 agonist, LANA-H2A inh, GPR7 antagonist) | TAAR1 ag conf 70 | Ga16 nonsel ag inactive | TAAR1 desens 59 | Ga16 antag count 28
O=C1C(Cl)=C(NCCc2ccccc2)C(=O)N1CCc1ccccc1	TAAR1 agonist 43, TAAR1 antag 66 | TAAR1 ag conf 73 | Ga16 nonsel ag inactive | TAAR1 desens 83 | Ga16 antag count 32
COc1cc(C(c2sc3nc(C)nn3c2O)N2CCc3ccccc3C2)cc(OC)c1OC (centres undefined)	TAAR1 agonist 45 | TAAR1 ag conf 45 | Ga16 nonsel ag inactive | TAAR1 desens inactive | Ga16 antag count inactive
CN1C(=S)N(c2cccnc2)C(=O)/C1=C\c1ccc(N(C)C)cc1	TAAR1 agonist 74 (no result: LANA-H2A inh) | TAAR1 ag conf inactive | Ga16 nonsel ag 39 | TAAR1 desens inactive | Ga16 antag count 50
COCCCNC(=S)N1CCN(c2nc(-c3ccccc3)cs2)CC1	none (no result: zfTRPN1 agonist, TRPML3 agonist)
CCOc1ccc(NS(=O)(=O)c2ccc(C(=O)NCC(c3ccco3)N3CCCCC3)cc2)cc1 (centres undefined)	TAAR1 agonist 84 (no result: zfTRPN1 agonist, TRPML3 agonist, LANA-H2A inh, GPR7 antagonist) | TAAR1 ag conf 91 | Ga16 nonsel ag 41 | TAAR1 desens 54 | Ga16 antag count 38
O=C1c2cccc3c(O)ccc(c23)C(=O)N1c1ccc(Cl)cc1	LANA-H2A inh 23, TAAR1 agonist 235, TAAR1 antag 59 (no result: zfTRPN1 agonist, TRPML3 agonist) | TAAR1 ag conf 129 | Ga16 nonsel ag 121 | TAAR1 desens 75 | Ga16 antag count 70
Cc1ccc(NC(=O)COc2cccc(C)c2C)cc1S(=O)(=O)N1CCCCCC1	none (no result: zfTRPN1 agonist, TRPML3 agonist, GPR7 antagonist)
COc1cc(/C=C2\SC(=S)N(CCC(=O)Nc3ccccc3)C2=O)cc(OC)c1OC	none
CC(C)Cc1ccc(C(C)NC(=O)c2ccc(=O)[nH]c2)cc1 (centres undefined)	TAAR1 agonist 91 | TAAR1 ag conf 94 | Ga16 nonsel ag 49 | TAAR1 desens 49 | Ga16 antag count 38
N#C/C(=C\c1ccncc1)c1nc2ccccc2[nH]1	none (no result: LANA-H2A inh)
CCOc1ccc(NS(=O)(=O)c2ccc(C(=O)NCC3(N(C)C)CCCCC3)cc2)cc1	TAAR1 agonist 66 (no result: zfTRPN1 agonist, TRPML3 agonist, GPR7 antagonist) | TAAR1 ag conf inactive | Ga16 nonsel ag inactive | TAAR1 desens inactive | Ga16 antag count 27
O=C(Nc1ccc(NC(=O)c2cc3ccccc3o2)cc1)c1ccc2c(c1)OCCO2	none
COc1cccc(C(c2sc3ncnn3c2O)N2CCc3ccccc3C2)c1 (centres undefined)	TAAR1 agonist 73 | TAAR1 ag conf 82 | Ga16 nonsel ag inactive | TAAR1 desens inactive | Ga16 antag count inactive
O=C1C(Cl)=C(NCC2CCCO2)C(=O)N1CCc1ccccc1 (centres undefined)	TAAR1 agonist 74 | TAAR1 ag conf 52 | Ga16 nonsel ag inactive | TAAR1 desens inactive | Ga16 antag count inactive
CC1(C)CC(Cc2ccc(C(F)(F)F)cn2)N(C(=O)OC(C)(C)C)C1 (centres undefined)	none (no result: zfTRPN1 agonist, TRPML3 agonist, LANA-H2A inh, GPR7 antagonist)

Bioassay records from PubChem.
